The results in this text go back to ChEMBL document CHEMBL1124568, “2,4-Diamino-5-benzylpyrimidines as antibacterial agents. 13. Some alkenyl derivatives with high in vitro activity against anaerobic organisms” (J Med Chem, 1989).

What is called MIC is the lowest concentration found to suppress growth. The half-life is the time needed for the level to fall by half in the phase considered. The low end stands for fast loss, the high end for slow loss. Usually Ki stands for a measure of affinity in units of concentration, obtained from inhibition or displacement. The low end stands for tighter binding, the high end for weaker binding.

Series [1] has as its system Clostridium perfringens. Put plainly: Ratio of antibacterial (Clostridium perfringens) activities compared to that of trimethoprim and metronidazole. Format: functional.
Series [2] deals with Streptococcus pyogenes. Put plainly: Antibacterial ([…] CN10) activity compared to trimethoprim. It is filed as functional. In short, it runs like this: (§1)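 Each MIC is divided by the MIC of trimethoprim run alongside. Serial dilutions were normally 0.1, 0.3, 1, 3, 10, etc., and occasionally 1, 5 and 10. For E. coli the value is the average over six strains.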

Series [3] relates to Klebsiella pneumoniae. Put plainly: Antibacterial (Klebsiella pneumoniae CN3632) activity compared to trimethoprim. It is filed as functional. An outline of the steps: as §1
The test system of series [4] is Clostridioides difficile. Put plainly: Ratio of antibacterial (Clostridium difficile) activities compared to that of trimethoprim and metronidazole. It is filed as functional.
The nature of series [5]: Antibacterial (Salmonella typhi CN512) activity compared to trimethoprim. Format: functional, salmonella typhosa.
The test system of series [6] is Proteus vulgaris. Description: Antibacterial (Proteus vulgaris CN329) activity compared to trimethoprim. Format: functional. In short, it runs like this:
as §1

Series [7] has as its system Staphylococcus aureus. Description: Antibacterial (Staphylococcus aureus CN491) activity compared to trimethoprim. It is filed as functional. An outline of the steps:
as §1

Series [8] relates to Phocaeicola vulgatus. Description: Ratio of antibacterial (Bacteroides vulgatus) activities compared to that of trimethoprim and metronidazole. Format: functional.
Series [9] deals with Shigella dysenteriae. Put plainly: (§2) Ratio of antibacterial (Shigella dysentariae CN513) activities of compound and trimethoprim.
In series [10] the test system is Escherichia coli. Put plainly: Antibacterial (Escherichia coli) activity compared to trimethoprim. Format: functional. An outline of the steps:
as §1

Series [11] can be described thus: Half-life in dogs Plasma. It is filed as ADME, organism-based, Canis lupus familiaris. The conditions noted are these: dog. An outline of the steps:
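Two fasted (18 h) male beagles received 5 mg/kg […] (free base), co-dosed with 5 mg/kg trimethoprim in propylene glycol. Jugular plasma was sampled from 0.17 to 24 h. Drug was extracted, separated by TLC and read by fluorescence densitometry. t1/2 came from least-squares linear regression of the postabsorption segment of the plasma curve.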

Series [12] concerns Bacteroides thetaiotaomicron. Put plainly: Ratio of antibacterial (Bacteroides thetaiotaomicron) activities compared to that of trimethoprim and metronidazole. It is filed as functional.
In series [13] the test system is Fusobacterium nucleatum. Description: Ratio of antibacterial (Fusobacterium nucleatum) activities compared to that of trimethoprim and metronidazole. It is filed as functional.
The test system of series [14] is Klebsiella aerogenes. Description: Antibacterial (Enterobacter aerogenes 2201/86) activity compared to trimethoprim. Format: functional. An outline of the steps: as §1
For series [15], the system named is Pasteurella multocida. Put plainly: Antibacterial (Pasteurella multocides ATCC 6587) activity compared to trimethoprim. Format: functional. In short, it runs like this: as §1
Series [16] concerns Shigella flexneri. Description: Antibacterial (Shigella flexneri CN6007) activity compared to trimethoprim. Format: functional. An outline of the steps:
as §1

Series [17] relates to Serratia marcescens. Put plainly: Antibacterial (Serratia marcescens CN2398) activity compared to trimethoprim. Format: functional. An outline of the steps: as §1
Series [18] addresses T1, Dihydrofolate reductase (Rattus norvegicus, UniProt Q920D2).
T1 sequence (Q920D2 whole entry): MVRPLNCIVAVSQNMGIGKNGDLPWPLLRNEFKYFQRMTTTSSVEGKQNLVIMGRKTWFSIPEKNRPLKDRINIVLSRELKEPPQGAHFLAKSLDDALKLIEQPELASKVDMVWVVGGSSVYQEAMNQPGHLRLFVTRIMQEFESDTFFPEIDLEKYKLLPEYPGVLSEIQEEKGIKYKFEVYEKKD
Put plainly: In vitro inhibition of rat liver dihydrofolate reductase. The following applies: read-out: I50.

Series [19] deals with Mycolicibacterium smegmatis. Description: Antibacterial (Mycobacterium smegmatis S3254) activity compared to trimethoprim. It is filed as functional. An outline of the steps: as §1
Series [20] relates to Streptococcus pyogenes. Put plainly: Ratio of antibacterial (Streptococcus pyogenes CN10) activities of compound and trimethoprim.
Series [21] concerns Shigella dysenteriae. Described as §2. Format: functional.
For series [22], the target named is T2, Dihydrofolate reductase (Escherichia coli, UniProt P0ABQ4).
T2 sequence (P0ABQ4 whole entry): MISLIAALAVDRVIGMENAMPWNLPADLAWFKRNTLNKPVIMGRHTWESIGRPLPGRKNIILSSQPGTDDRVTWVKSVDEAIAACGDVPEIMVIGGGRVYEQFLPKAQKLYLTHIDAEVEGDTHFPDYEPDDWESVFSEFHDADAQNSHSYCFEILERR
Description: In vitro inhibition of dihydrofolate reductase of Escherichia coli. The conditions noted are these: read-out: I50. An outline of the steps:
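The E. coli DHFR assay contained 1 nM enzyme, with the lower limit for I50 arbitrarily set at 2 nM. I50 was estimated from plots of % inhibition of steady-state velocity vs log inhibitor concentration.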

Series [23] has as its target Bifunctional dihydrofolate reductase-thymidylate synthase (Plasmodium berghei str. ANKA, UniProt Q27713). Put plainly: In vitro inhibition of dihydrofolate reductase of Plasmodium berghei. The conditions noted are these: read-out: I50.
Series [24] concerns Klebsiella pneumoniae. Description: Ratio of antibacterial (Klebsiella pneumoniae CN3632) activities of compound and trimethoprim. It is filed as functional. An outline of the steps: as §1
For series [25], the system named is Staphylococcus aureus. Description: Ratio of antibacterial (Staphylococcus aureus CN491) activities of compound and trimethoprim. It is filed as functional. In short, it runs like this:
as §1

Series [26] concerns Klebsiella aerogenes. Put plainly: Ratio of antibacterial (Enterobacter aerogenes, 2201/86) activities of compound and trimethoprim. It is filed as functional. An outline of the steps: as §1
Series [27] deals with Proteus vulgaris. Description: Ratio of antibacterial (Proteus vulgaris CN329) activities of compound and trimethoprim. It is filed as functional. An outline of the steps: as §1
The subject of series [28] is Escherichia coli. Put plainly: Ratio of antibacterial (Escherichia coli CN314) activities of compound and trimethoprim. It is filed as functional.
The test system of series [29] is Salmonella. Description: Ratio of antibacterial (Salmonella typhi CN512) activities of compound and trimethoprim. Format: functional, salmonella typhosa.
Series [30] deals with T2, Dihydrofolate reductase. Description: Antibacterial activity against Escherichia coli DHFR. In short, it runs like this: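 E. coli DHFR assay with 1 nM enzyme. I50 is the inhibitor concentration that halves the standard-assay velocity. […] Apparent Ki for some inhibitors was obtained by the Henderson method.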

Each structure is given as a SMILES string. ≈ marks a conversion by molar mass, not a printed value.

Sequence of Bifunctional dihydrofolate reductase-thymidylate synthase (Q27713 whole entry): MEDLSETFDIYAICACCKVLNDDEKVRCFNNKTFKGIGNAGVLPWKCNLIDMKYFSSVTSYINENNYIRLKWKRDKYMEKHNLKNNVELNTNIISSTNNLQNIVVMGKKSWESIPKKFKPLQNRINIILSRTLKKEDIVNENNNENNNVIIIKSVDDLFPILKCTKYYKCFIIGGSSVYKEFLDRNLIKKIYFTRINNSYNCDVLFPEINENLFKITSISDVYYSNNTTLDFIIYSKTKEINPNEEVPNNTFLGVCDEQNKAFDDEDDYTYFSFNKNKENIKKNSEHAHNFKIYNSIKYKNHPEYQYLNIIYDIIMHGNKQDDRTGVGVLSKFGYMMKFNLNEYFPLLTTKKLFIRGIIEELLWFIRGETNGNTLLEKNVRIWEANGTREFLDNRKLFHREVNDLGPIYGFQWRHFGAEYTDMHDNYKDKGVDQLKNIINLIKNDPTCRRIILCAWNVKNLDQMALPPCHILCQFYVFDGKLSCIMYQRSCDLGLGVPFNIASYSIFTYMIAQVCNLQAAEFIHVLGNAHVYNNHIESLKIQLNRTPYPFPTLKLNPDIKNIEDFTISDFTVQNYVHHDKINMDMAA

Consider `COc1cc(Cc2cnc(N)nc2N)cc(OC)c1OC` [TRIMETHOPRIM], for which the MIC in series [1] is > 25 µg/mL; in [2] it was 1 µg/mL (≈ 3.44 µM); in [3], 1 µg/mL (≈ 3.44 µM); in series [4] it was > 25 µg/mL; in [5], 1 µg/mL (≈ 3.44 µM); in series [6], 1 µg/mL (≈ 3.44 µM). Besides, the minimum inhibitory concentration (MIC) in series [7] is 1 µg/mL (≈ 3.44 µM); in series [8], 6.2 µg/mL; in series [9], 1 µg/mL; in series [10], 1 µg/mL (≈ 3.44 µM); in series [12], 12.5 µg/mL; in series [13], 0.8 µg/mL. Moreover, the minimal inhibitory concentration (MIC) in series [14] and in series [15] was 1 µg/mL (≈ 3.44 µM) throughout. This molecule showed a half-life in series [11] of 3.44 h.

For `C/C=C/c1cc(Cc2cnc(N)nc2N)cc(OC)c1OC`, the MIC was > 25 µg/mL in series [1]; 0.1 µg/mL (≈ 0.333 µM) in series [2]; 10 µg/mL (≈ 33.3 µM) in series [3]; > 25 µg/mL in [4]; 3 µg/mL (≈ 9.99 µM) in series [5]; 10 µg/mL (≈ 33.3 µM) in [16]. Besides, the MIC was found to be 3 µg/mL (≈ 9.99 µM) in [6]; 0.1 µg/mL (≈ 0.333 µM) in series [7]; 0.8 µg/mL in series [8]; 6 µg/mL (≈ 20 µM) in [10]; 1.6 µg/mL in series [12]; 0.8 µg/mL in [13]. For the same molecule, the minimum inhibitory concentration (MIC) was found to be 1 µg/mL (≈ 3.33 µM) in [17], 3 µg/mL (≈ 9.99 µM) in series [19], 10 µg/mL (≈ 33.3 µM) in series [14] and 10 µg/mL (≈ 33.3 µM) in [15]. The molecule also gave a half-life in [11] of 2.25 h. Further, the IC50 in [18] was 57000 nM.

Regarding `CCCc1cc(Cc2cnc(N)nc2N)cc2c1OC(C)C2` (centres undefined), the MIC in series [20] was determined as 1 µg/mL; in series [21], 30 µg/mL; in series [24] it was 100 µg/mL; in [25], 1 µg/mL; in series [26], 100 µg/mL; in series [27] it was 30 µg/mL. Further, the results for the MIC in series [28] and in series [29] were 30 µg/mL and 100 µg/mL, respectively. For the same molecule, the IC50 in series [22] stood at 21 nM; in series [23], 93 nM; in series [18], 6250 nM.

As for `C=CCc1cc(Cc2cnc(N)nc2N)cc(CCC)c1OC`, the MIC amounted to 12.5 µg/mL in series [1]; 2 µg/mL (≈ 6.4 µM) in series [2]; 100 µg/mL (≈ 320 µM) in series [3]; 25 µg/mL in [4]; 100 µg/mL (≈ 320 µM) in series [5]; 100 µg/mL (≈ 320 µM) in [16]. Further, the minimum inhibitory concentration (MIC) in [6] was > 50 µg/mL; in series [7], 1 µg/mL (≈ 3.2 µM); in series [8], 0.2 µg/mL; in [10] it was 38 µg/mL (≈ 122 µM); in series [12], 0.1 µg/mL; in [13], 0.8 µg/mL. The MIC in series [17] was > 10 µg/mL; in series [19] it was 0.5 µg/mL (≈ 1.6 µM); in [14] it was 100 µg/mL (≈ 320 µM); in series [15], 10 µg/mL (≈ 32 µM). This molecule also showed a Ki in [30] of 1.6 nM. In [18], the IC50 was determined as 15000 nM.

`CCOc1cc(Cc2cnc(N)nc2N)cc2c1OCO2`: the MIC in series [20] worked out at 1 µg/mL; in series [21], 10 µg/mL; in series [24], 30 µg/mL; in series [25], 10 µg/mL; in series [26], 10 µg/mL; in series [27], 10 µg/mL. Further, the MIC in series [28] and in series [29] was 30 µg/mL throughout. Besides, the figures for the IC50 in series [22] and in series [18] were 41 nM and 37000 nM, respectively.

In [30], `CCCc1cc(Cc2cnc(N)nc2N)cc(CCC)c1O` returned an inhibitory constant (Ki) of 1.7 nM.

As for `CCc1cc(Cc2cnc(N)nc2N)cc2c1OC(C)C2` (centres undefined), the MIC in series [20] amounted to 1 µg/mL; in series [21], 30 µg/mL; in series [24], 30 µg/mL; in series [25] it was 1 µg/mL; in series [26] it was 30 µg/mL; in [27] it was 30 µg/mL. Further, the MIC in series [28] and in series [29] was 30 µg/mL each time. Besides, the results for the IC50 in series [22], in series [23] and in series [18] were 19 nM, 100 nM and 11000 nM, respectively.
